In ChEMBL document CHEMBL1128665, “Design, synthesis, and structure-activity relationship of novel dinucleotide analogs as agents against herpes and human immunodeficiency viruses” (J Med Chem, 1995) one finds solubility and IC50 data, which are given here for eleven compounds.

Molecules are shown by their SMILES. Values after ≈ are worked out from the molar mass of the structure shown.

Test system in one series: not listed separately
Put plainly: Solubility was determined with phosphate buffer (0.10M, 5 mL). The following applies: read-out: Solubility in water. The class given is physicochemical. Summed up: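 Solid compound (70 mg) was agitated in 0.10 M phosphate buffer (5.0 mL) for 20 h. Undissolved solid was filtered off on sintered glass, and the dissolved concentration was determined by UV absorbance.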
One may read the solubility as the dissolved amount per volume that the medium holds. Take `Nc1ncnc2c1ncn2COCCP(=O)(O)O`: the solubility worked out at 13600 µg/mL (≈ 49900 µM).

In the case of `COC(=O)[C@@H](C)NP(=O)(C[C@H]1O[C@@H](n2cc(C)c(=O)[nH]c2=O)C[C@@H]1F)O[C@H]1C[C@H](n2cc(C)c(=O)[nH]c2=O)O[C@@H]1CO` (some centres undefined), the solubility stood at 8920 µg/mL (≈ 14400 µM).

For `COC(=O)[C@@H](C)NP(=O)(C[C@H]1O[C@@H](n2cc(C)c(=O)[nH]c2=O)C[C@@H]1N=[N+]=[N-])O[C@H]1C[C@H](n2cc(C)c(=O)[nH]c2=O)O[C@@H]1CO` (some centres undefined), the solubility turned out to be 9200 µg/mL (≈ 14400 µM).

Regarding `COC(=O)[C@H](C)NP(=O)(C[C@H]1O[C@@H](n2cc(C)c(=O)[nH]c2=O)C[C@@H]1F)O[C@H]1C[C@H](n2cc(C)c(=O)[nH]c2=O)O[C@@H]1CO` (some centres undefined), the solubility worked out at 8790 µg/mL (≈ 14200 µM).

Regarding `COC(=O)[C@H](C)NP(=O)(C[C@H]1O[C@@H](n2cc(C)c(=O)[nH]c2=O)C[C@@H]1N=[N+]=[N-])O[C@H]1C[C@H](n2cc(C)c(=O)[nH]c2=O)O[C@@H]1CO` (some centres undefined), the solubility came out at 9130 µg/mL (≈ 14300 µM).

Take `Cc1cn([C@H]2C[C@H](N=[N+]=[N-])[C@@H](CP(=O)(O)O[C@H]3C[C@H](n4cc(C)c(=O)[nH]c4=O)O[C@@H]3CO)O2)c(=O)[nH]c1=O`: the solubility turned out to be 3240 µg/mL (≈ 5830 µM).

As for `Cc1cn([C@H]2C[C@H](OP(=O)(O)C[C@H]3O[C@@H](n4cc(C)c(=O)[nH]c4=O)C[C@@H]3F)[C@@H](CO)O2)c(=O)[nH]c1=O`, the solubility was 3980 µg/mL (≈ 7480 µM).

Consider `COC(=O)C(C)NP(=O)(CCOCn1cnc2c(N)ncnc21)O[C@H]1[C@H](O)[C@H](n2cnc3c(N)ncnc32)O[C@@H]1CO` (some centres undefined), for which the solubility amounted to 8250 µg/mL (≈ 13600 µM).

As to `Nc1ncnc2c1ncn2COCCP(=O)(O)O[C@H]1[C@H](O)[C@H](n2cnc3c(N)ncnc32)O[C@@H]1CO`, the solubility is 2460 µg/mL (≈ 4710 µM).

`Cc1cn([C@H]2C[C@H](N=[N+]=[N-])[C@@H](CP(=O)(O)O)O2)c(=O)[nH]c1=O`: the solubility worked out at 11200 µg/mL (≈ 33700 µM).

Take `Cc1cn([C@H]2C[C@H](F)[C@@H](CP(=O)(O)O)O2)c(=O)[nH]c1=O`: the solubility stood at 12300 µg/mL (≈ 39800 µM).

The next series has as its system HeLa. The series can be described thus: Concentration required to cause microscopically visible change or disruption in about 50% of Hela cell sheet. The following applies: Homo sapiens. The class given is functional, cell-based. Summed up: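 Uninfected HeLa cell sheets were exposed to a range of compound concentrations and checked microscopically for morphological change. The value is the concentration causing visible change or disruption in about 50% of the cell sheet.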
The term IC50 denotes the concentration that gives 50% inhibition. The compound `Nc1ncnc2c1ncn2COCCP(=O)(O)O[C@H]1[C@H](O)[C@H](n2cnc3c(N)ncnc32)O[C@@H]1CO` returned a half-inhibitory concentration (IC50) of 346 µg/mL (≈ 662 µM).

The series is the same for the next values; noted with them: Homo sapiens, read-out: IC50.
Regarding `Nc1ncnc2c1ncn2COCCP(=O)(O)O`, the IC50 came out at 215 µg/mL (≈ 787 µM).

As to `COC(=O)C(C)NP(=O)(CCOCn1cnc2c(N)ncnc21)O[C@H]1[C@H](O)[C@H](n2cnc3c(N)ncnc32)O[C@@H]1CO` (some centres undefined), the IC50 worked out at 215 µg/mL (≈ 355 µM).

For the next series, the system named is HeLa. The series can be described thus: Inhibition of cytopathogenicity of herpes simplex type 1 virus (HSV-1)(KOS) in Hela cell culture. The class given is functional, cell-based. The following applies: Homo sapiens, read-out: IC50. A general note: Protection from cytopathic effect is a common read-out in antiviral testing.
Turning to `Nc1ncnc2c1ncn2COCCP(=O)(O)O`, the IC50 was found to be 3.98 µg/mL (≈ 14.6 µM).

On to `COC(=O)C(C)NP(=O)(CCOCn1cnc2c(N)ncnc21)O[C@H]1[C@H](O)[C@H](n2cnc3c(N)ncnc32)O[C@@H]1CO` (some centres undefined), for which the half-maximal inhibitory concentration (IC50) was 0.38 µg/mL (≈ 0.625 µM).

Turning to `Nc1ncnc2c1ncn2COCCP(=O)(O)O[C@H]1[C@H](O)[C@H](n2cnc3c(N)ncnc32)O[C@@H]1CO`, the half-inhibitory concentration (IC50) is 8.97 µg/mL (≈ 17.2 µM).

A further series relates to HeLa. The series can be described thus: Inhibition of cytopathogenicity of herpes simplex type 2 virus([…] in Hela cell culture. The class given is functional, cell-based. The following applies: Homo sapiens.
Compound `Nc1ncnc2c1ncn2COCCP(=O)(O)O` showed an IC50 of 5.86 µg/mL (≈ 21.5 µM).

Compound `COC(=O)C(C)NP(=O)(CCOCn1cnc2c(N)ncnc21)O[C@H]1[C@H](O)[C@H](n2cnc3c(N)ncnc32)O[C@@H]1CO` (some centres undefined) returned an IC50 of 0.88 µg/mL (≈ 1.45 µM).

`Nc1ncnc2c1ncn2COCCP(=O)(O)O[C@H]1[C@H](O)[C@H](n2cnc3c(N)ncnc32)O[C@@H]1CO` gave an IC50 of 16.3 µg/mL (≈ 31.2 µM).

Another series has as its system HeLa. Put plainly: Inhibition of cytopathogenicity of Varicella-Zoster virus(VZV)(YS) in Hela cell culture; Not active up to 128 ug/mL. Type of series: functional, cell-based, Homo sapiens.
Details: not given; call rule not given here
For the compound `Nc1ncnc2c1ncn2COCCP(=O)(O)O[C@H]1[C@H](O)[C@H](n2cnc3c(N)ncnc32)O[C@@H]1CO`, the IC50 entry is given as “Not Active”.

Another series relates to MT4. The series can be described thus: Concentration required to reduce the number of viable uninfected cells by 50%. The class given is functional, cell-based. The following applies: Homo sapiens. The method, boiled down: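 Uninfected MT4 cells were used for the toxicity arm of the anti-HIV-1 cell-protection assay. The value is the concentration reducing the number of viable uninfected cells by 50%. […]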
The compound `COC(=O)[C@@H](C)NP(=O)(C[C@H]1O[C@@H](n2cc(C)c(=O)[nH]c2=O)C[C@@H]1F)O[C@H]1C[C@H](n2cc(C)c(=O)[nH]c2=O)O[C@@H]1CO` (some centres undefined) registered an IC50 of 462 µg/mL (≈ 748 µM).

`COC(=O)[C@@H](C)NP(=O)(C[C@H]1O[C@@H](n2cc(C)c(=O)[nH]c2=O)C[C@@H]1N=[N+]=[N-])O[C@H]1C[C@H](n2cc(C)c(=O)[nH]c2=O)O[C@@H]1CO` (some centres undefined) had an IC50 of 458 µg/mL (≈ 714 µM).

`COC(=O)[C@H](C)NP(=O)(C[C@H]1O[C@@H](n2cc(C)c(=O)[nH]c2=O)C[C@@H]1F)O[C@H]1C[C@H](n2cc(C)c(=O)[nH]c2=O)O[C@@H]1CO` (some centres undefined): the IC50 was found to be 180 µg/mL (≈ 292 µM).

In turn, `COC(=O)[C@H](C)NP(=O)(C[C@H]1O[C@@H](n2cc(C)c(=O)[nH]c2=O)C[C@@H]1N=[N+]=[N-])O[C@H]1C[C@H](n2cc(C)c(=O)[nH]c2=O)O[C@@H]1CO` (some centres undefined) displayed an IC50 of 200 µg/mL (≈ 312 µM).

Regarding `Cc1cn([C@H]2C[C@H](N=[N+]=[N-])[C@@H](CP(=O)(O)O[C@H]3C[C@H](n4cc(C)c(=O)[nH]c4=O)O[C@@H]3CO)O2)c(=O)[nH]c1=O`, the 50% inhibitory concentration (IC50) stood at 99.5 µg/mL (≈ 179 µM).

The compound `Cc1cn([C@H]2C[C@H](OP(=O)(O)C[C@H]3O[C@@H](n4cc(C)c(=O)[nH]c4=O)C[C@@H]3F)[C@@H](CO)O2)c(=O)[nH]c1=O` registered a concentration for half-maximal inhibition (IC50) of 79 µg/mL (≈ 148 µM).

As to `Cc1cn([C@H]2C[C@H](N=[N+]=[N-])[C@@H](CP(=O)(O)O)O2)c(=O)[nH]c1=O`, half-maximal inhibition (IC50) was put at 115 µg/mL (≈ 346 µM).

For `Cc1cn([C@H]2C[C@H](F)[C@@H](CP(=O)(O)O)O2)c(=O)[nH]c1=O`, the midpoint of inhibition, the IC50, lay at 98.7 µg/mL (≈ 320 µM).

For another series, the system named is HeLa. The series can be described thus: Inhibition of cytopathogenicity of Varicella-Zoster virus(VZV)(YS) in Hela cell culture. The class given is functional, cell-based. The following applies: Homo sapiens.
As for `Nc1ncnc2c1ncn2COCCP(=O)(O)O`, the IC50 worked out at 16 µg/mL (≈ 58.6 µM).

`COC(=O)C(C)NP(=O)(CCOCn1cnc2c(N)ncnc21)O[C@H]1[C@H](O)[C@H](n2cnc3c(N)ncnc32)O[C@@H]1CO` (some centres undefined) displayed an IC50 of 4.82 µg/mL (≈ 7.93 µM).

A further series relates to MT4. The series can be described thus: Inhibitory Effect against HIV-1 (IIIB) in MT4 cells. The following applies: Homo sapiens.
For `COC(=O)[C@@H](C)NP(=O)(C[C@H]1O[C@@H](n2cc(C)c(=O)[nH]c2=O)C[C@@H]1F)O[C@H]1C[C@H](n2cc(C)c(=O)[nH]c2=O)O[C@@H]1CO` (some centres undefined), inhibition was half-maximal at 0.5 µg/mL (≈ 0.81 µM) (IC50).

As to `COC(=O)[C@@H](C)NP(=O)(C[C@H]1O[C@@H](n2cc(C)c(=O)[nH]c2=O)C[C@@H]1N=[N+]=[N-])O[C@H]1C[C@H](n2cc(C)c(=O)[nH]c2=O)O[C@@H]1CO` (some centres undefined), it took 0.76 µg/mL (≈ 1.19 µM) to reach half-maximal inhibition (IC50).

In the case of `COC(=O)[C@H](C)NP(=O)(C[C@H]1O[C@@H](n2cc(C)c(=O)[nH]c2=O)C[C@@H]1F)O[C@H]1C[C@H](n2cc(C)c(=O)[nH]c2=O)O[C@@H]1CO` (some centres undefined), it took 0.34 µg/mL (≈ 0.551 µM) to reach half-maximal inhibition (IC50).

For the compound `COC(=O)[C@H](C)NP(=O)(C[C@H]1O[C@@H](n2cc(C)c(=O)[nH]c2=O)C[C@@H]1N=[N+]=[N-])O[C@H]1C[C@H](n2cc(C)c(=O)[nH]c2=O)O[C@@H]1CO` (some centres undefined), the IC50 was found to be 0.61 µg/mL (≈ 0.952 µM).

`Cc1cn([C@H]2C[C@H](N=[N+]=[N-])[C@@H](CP(=O)(O)O[C@H]3C[C@H](n4cc(C)c(=O)[nH]c4=O)O[C@@H]3CO)O2)c(=O)[nH]c1=O` registered an IC50 of 1.92 µg/mL (≈ 3.46 µM).

As to `Cc1cn([C@H]2C[C@H](OP(=O)(O)C[C@H]3O[C@@H](n4cc(C)c(=O)[nH]c4=O)C[C@@H]3F)[C@@H](CO)O2)c(=O)[nH]c1=O`, the 50% inhibitory concentration (IC50) worked out at 3.04 µg/mL (≈ 5.71 µM).

For `Cc1cn([C@H]2C[C@H](N=[N+]=[N-])[C@@H](CP(=O)(O)O)O2)c(=O)[nH]c1=O`, the 50% inhibitory concentration (IC50) is 7.68 µg/mL (≈ 23.2 µM).

`Cc1cn([C@H]2C[C@H](F)[C@@H](CP(=O)(O)O)O2)c(=O)[nH]c1=O` registered an IC50 of 11.8 µg/mL (≈ 38.3 µM).
